In ChEMBL document CHEMBL4007450, “Development of 1,2,4-Oxadiazoles as Potent and Selective Inhibitors of the Human Deacetylase Sirtuin 2: Structure-Activity Relationship, X-ray Crystal Structure, and Anticancer Activity” (J Med Chem, 2017):
Activity calls are given as the source filed them. No cut-off for these calls is given here.

What was measured:
U-937 [1] = assay: Effect on cell cycle arrest in human U937 cells at 25 uM after 48 hrs by propidium iodide staining-based FACS analysis; format: functional
[2] = molecular target: T1, NAD-dependent protein deacetylase sirtuin-2 (Homo sapiens) (UniProt Q8IXJ6); assay: Inhibition of human N-terminal His6-SUMO-tagged SIRT2 catalytic domain (43 to 356 residues) deacetylase activity expressed in Escherichia coli using alpha-tubulin-acetylLys40 peptide as substrate at 100 uM after 45 mins in presence of NAD+ by pNCA/GDH-based microplate spectrophotometric analysis
T1 sequence (whole entry): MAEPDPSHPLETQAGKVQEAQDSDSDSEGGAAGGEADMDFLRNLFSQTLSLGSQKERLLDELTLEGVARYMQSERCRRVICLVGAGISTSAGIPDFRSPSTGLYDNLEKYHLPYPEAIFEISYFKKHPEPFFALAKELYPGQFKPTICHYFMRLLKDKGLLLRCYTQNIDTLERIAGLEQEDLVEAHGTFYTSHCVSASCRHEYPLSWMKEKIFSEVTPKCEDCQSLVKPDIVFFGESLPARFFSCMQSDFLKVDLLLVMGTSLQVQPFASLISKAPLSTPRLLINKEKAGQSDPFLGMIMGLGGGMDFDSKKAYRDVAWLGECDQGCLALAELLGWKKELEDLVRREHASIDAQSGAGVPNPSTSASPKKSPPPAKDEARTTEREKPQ
In short: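 Continuous coupled assay: Sirt2 product nicotinamide is converted by pNCA/GDH, and NADPH oxidation is read at 340 nm. Compounds were tested at 10 and 100 μM. Background was taken without peptide or NAD+.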

[3] = molecular target: T2, NAD-dependent protein deacetylase sirtuin-2 (Homo sapiens, UniProt Q8IXJ6)
T2 sequence (Q8IXJ6 whole entry): T1 sequence (whole entry)

U-937 [4] = assay: Cell cycle arrest in human U937 cells assessed as accumulation at G2/M phase at 25 uM after 48 hrs by propidium iodide staining-based FACS analysis; format: functional
[5] = molecular target: NAD-dependent protein deacylase sirtuin-5, mitochondrial (Homo sapiens) (UniProt Q9NXA8); assay: Inhibition of human SIRT5 (34 to 302 residues) desuccinylase activity expressed in Escherichia coli using peptide as substrate up to 100 uM after 45 mins in presence of NAD+ by pNCA/GDH-based microplate spectrophotometric analysis
[6] = molecular target: T3, NAD-dependent protein deacetylase sirtuin-1 (Homo sapiens) (UniProt Q96EB6); assay: Inhibition of human full length SIRT1 activity expressed in Escherichia coli using p53 peptide as substrate up to 100 uM after 45 mins in presence of NAD+ by pNCA/GDH-based microplate spectrophotometric analysis
T3 sequence (whole entry): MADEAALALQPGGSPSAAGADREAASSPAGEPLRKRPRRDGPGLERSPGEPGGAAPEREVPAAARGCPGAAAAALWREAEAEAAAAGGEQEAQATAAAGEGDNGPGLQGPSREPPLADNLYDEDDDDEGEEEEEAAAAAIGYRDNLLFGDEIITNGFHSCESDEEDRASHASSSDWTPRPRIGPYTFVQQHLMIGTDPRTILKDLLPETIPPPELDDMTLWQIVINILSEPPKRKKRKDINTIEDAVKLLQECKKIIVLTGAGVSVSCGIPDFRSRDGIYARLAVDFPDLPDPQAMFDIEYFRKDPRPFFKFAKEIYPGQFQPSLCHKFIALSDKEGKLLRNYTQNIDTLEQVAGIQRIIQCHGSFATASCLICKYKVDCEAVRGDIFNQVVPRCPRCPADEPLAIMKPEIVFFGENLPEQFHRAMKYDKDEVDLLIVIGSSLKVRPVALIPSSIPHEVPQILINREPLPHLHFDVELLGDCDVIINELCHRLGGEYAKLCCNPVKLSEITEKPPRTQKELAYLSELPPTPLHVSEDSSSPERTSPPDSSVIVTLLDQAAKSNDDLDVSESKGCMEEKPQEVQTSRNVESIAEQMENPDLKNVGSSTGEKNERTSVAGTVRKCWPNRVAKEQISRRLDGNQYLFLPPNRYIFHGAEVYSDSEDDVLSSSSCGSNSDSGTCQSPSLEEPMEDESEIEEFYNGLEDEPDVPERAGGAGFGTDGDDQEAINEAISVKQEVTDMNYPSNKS
In short: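 Full-length Sirt1 at 2 µM with p53 peptide RHKacKLMFK as substrate. Activity was measured in the same coupled pNCA/GDH mix as for Sirt2 (α-ketoglutarate, NADPH, Na-phosphate pH 7.8, 3% DMSO), following NADPH oxidation at 340 nm at 20 °C for 45 min. Compounds were tested up to 100 µM.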

[7] = molecular target: NAD-dependent protein deacylase sirtuin-5, mitochondrial (Homo sapiens) (UniProt Q9NXA8); assay: Inhibition of human SIRT5 (34 to 302 residues) deacetylase activity expressed in Escherichia coli using Prx1 peptide as substrate up to 100 uM after 45 mins in presence of NAD+ by pNCA/GDH-based microplate spectrophotometric analysis
[8] = molecular target: T4, NAD-dependent protein deacetylase sirtuin-3, mitochondrial (Homo sapiens) (UniProt Q9NTG7); assay: Inhibition of human SIRT3 (114 to 380 residues) activity expressed in Escherichia coli using AceCS2 peptide as substrate up to 100 uM after 45 mins in presence of NAD+ by pNCA/GDH-based microplate spectrophotometric analysis
T4 sequence (whole entry): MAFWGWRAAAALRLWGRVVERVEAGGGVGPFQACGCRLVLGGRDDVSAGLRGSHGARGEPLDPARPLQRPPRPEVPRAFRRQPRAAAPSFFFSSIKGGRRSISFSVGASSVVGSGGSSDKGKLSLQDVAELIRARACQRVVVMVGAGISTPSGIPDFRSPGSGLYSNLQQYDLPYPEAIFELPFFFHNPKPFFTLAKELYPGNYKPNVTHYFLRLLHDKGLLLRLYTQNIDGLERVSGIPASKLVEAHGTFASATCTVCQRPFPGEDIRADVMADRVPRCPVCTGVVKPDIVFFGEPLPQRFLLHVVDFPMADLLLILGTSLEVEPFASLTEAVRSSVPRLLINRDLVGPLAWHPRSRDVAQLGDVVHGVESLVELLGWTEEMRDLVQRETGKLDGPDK
In short: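 Same pNCA/GDH-coupled 340 nm NADPH read-out as the Sirt2 assay, using 20 mM Na-phosphate pH 7.8 with 3% DMSO at 20 °C for 45 min. Sirt3 (114-380) was used at 5 µM with AceCS2 peptide TRSGacKVMR as substrate. Inhibitors were tested up to 100 µM.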

NB-4 = assay: Induction of apoptosis in human NB4 cells assessed as pre-G1 accumulation at 5 to 50 uM after 48 hrs by propidium iodide staining-based FACS analysis; format: functional, cell-based
In short: (§1)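 Leukemia cells (U937, NB4, HL-60, K562) were grown in RPMI-1640 with 10% FBS, 2 mM L-glutamine and antibiotics, then treated for 48 h at 5, 10, 25 and 50 μM. 2.5×10^5 cells were stained 30 min in the dark in hypotonic PI buffer (0.1% Triton X-100, 0.1% citrate, 50 µg/mL PI, RNase A). Apoptosis was scored as pre-G1 content by flow cytometry. Duplicates, mean ± SD.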

U-937 [9] = assay: Induction of apoptosis in human U937 cells assessed as pre-G1 accumulation at 5 to 50 uM after 48 hrs by propidium iodide staining-based FACS analysis; format: functional, cell-based; in short: as §1
MDA-MB-231 = assay: Induction of apoptosis in human MDA-MB-231 cells assessed as pre-G1 accumulation at 5 to 50 uM after 48 hrs by propidium iodide staining-based FACS analysis; format: functional, cell-based
In short: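 MDA-MB-231 breast cancer cells were grown in DMEM with 10% FBS, 2 mM L-glutamine and antibiotics, then exposed for 48 h at 5, 10, 25 or 50 μM. 2.5×10^5 cells were stained in hypotonic buffer with 50 µg/mL PI, 0.1% Triton X-100, 0.1% citrate and RNase A for 30 min in the dark. Pre-G1 fraction was measured by flow cytometry. Biological duplicates, mean ± SD.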

K562 = assay: Induction of apoptosis in human K562 cells assessed as pre-G1 accumulation at 5 to 50 uM after 48 hrs by propidium iodide staining-based FACS analysis; format: functional, cell-based; in short: as §1
HL-60 = assay: Induction of apoptosis in human HL60 cells assessed as pre-G1 accumulation at 5 to 50 uM after 48 hrs by propidium iodide staining-based FACS analysis; format: functional, cell-based; in short: as §1

NAD-dependent protein deacylase sirtuin-5, mitochondrial (Homo sapiens), sequence (Q9NXA8 37-310 limits assumed): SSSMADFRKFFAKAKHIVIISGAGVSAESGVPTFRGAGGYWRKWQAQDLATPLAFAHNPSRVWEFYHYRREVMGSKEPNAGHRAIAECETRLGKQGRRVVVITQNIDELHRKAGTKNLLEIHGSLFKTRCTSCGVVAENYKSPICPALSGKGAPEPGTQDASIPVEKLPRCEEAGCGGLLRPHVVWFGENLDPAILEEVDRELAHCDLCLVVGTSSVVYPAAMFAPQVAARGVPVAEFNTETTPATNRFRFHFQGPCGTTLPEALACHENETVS

inhibition [2]	SMILES	Activity (U-937 [1])	other results
Active	Clc1ccc(-c2noc(CN3CCSCC3)n2)cc1	inactive	–
Active	OCC1CCN(Cc2nc(-c3ccc(Cl)cc3)no2)CC1	inactive	–
Active	Clc1ccc(-c2noc(CN3CCCCCC3)n2)cc1	inactive	–
inactive	O=[N+]([O-])c1ccc(-c2noc(CN3CCCC3)n2)cc1	inactive	–
Active	Clc1ccc(-c2noc(CNC3CCCCC3)n2)cc1	inactive	–
Active	Clc1ccc(-c2noc(CN3CCCC3)n2)cc1	inactive	–
Active	Clc1ccc(-c2noc(CCCBr)n2)cc1	inactive	inhibition [5]: inactive; IC50 [3]: 2.5 µM; Activity (NB-4): inactive; inhibition [6]: inactive; inhibition [7]: inactive; Activity (U-937 [9]): inactive; inhibition [8]: inactive; Activity (MDA-MB-231): inactive; Activity (K562): inactive; Activity (HL-60): inactive
inactive	Clc1ccc(-c2noc(CCCN3CCCCC3)n2)cc1	inactive	–
Active	Cc1ccc(-c2noc(CCCBr)n2)cc1	inactive	–
Active	CN1CCN(Cc2nc(-c3ccc(Cl)cc3)no2)CC1	inactive	–
Active	Clc1ccc(-c2noc(CN3CCN(c4ccccc4)CC3)n2)cc1	inactive	–
Active	Clc1ccc(-c2noc(CN3CCOCC3)n2)cc1	inactive	–
Active	Clc1ccc(-c2noc(CN3CCCCC3)n2)cc1	inactive	–

Second part, the molecule before the results:

SMILES	inhibition [2]	Activity (U-937 [1])	other results
BrCCCc1nc(-c2ccccc2)no1	–	inactive	–
NC(=O)c1nc(-c2ccc(Br)cc2)no1	–	inactive	–
Clc1cccc(-c2noc(CN3CCCCC3)n2)c1	–	inactive	–
Clc1cccc(-c2noc(CCCBr)n2)c1	–	inactive	–
CCN(CC)Cc1nc(-c2ccc([N+](=O)[O-])cc2)no1	inactive	inactive	–
O=[N+]([O-])c1ccc(-c2noc(CCCBr)n2)cc1	Active	inactive	IC50 [3]: 6.6 µM
Clc1ccc(-c2noc(CBr)n2)cc1	–	–	Activity (U-937 [4]): Active
ClCCCc1nc(-c2ccc(Br)cc2)no1	–	inactive	inhibition [5]: inactive; IC50 [3]: 3.6 µM; inhibition [6]: inactive; inhibition [7]: inactive; inhibition [8]: inactive
c1cncc(-c2noc(CN3CCCCC3)n2)c1	–	inactive	–
c1ccc(-c2noc(CN3CCCCC3)n2)cc1	–	inactive	–
BrCCCc1nc(-c2ccccc2Br)no1	–	–	Activity (U-937 [4]): Active
Clc1ccccc1-c1noc(CN2CCCCC2)n1	–	inactive	–
FC(F)(F)c1nc(-c2ccc(Br)cc2)no1	–	inactive	–
OCCN1CCN(CCCc2nc(-c3ccccc3)no2)CC1	inactive	inactive	–
COC(=O)c1nc(-c2ccc(Br)cc2)no1	–	inactive	–
Cc1nc(-c2ccc(Cl)cc2)no1	–	inactive	–
CC(=O)OCCCc1nc(-c2ccc(Cl)cc2)no1	–	–	IC50 [3]: 21.2 µM
BrCCCc1nc(-c2cccc(Br)c2)no1	–	inactive	–
CN(C)Cc1nc(-c2ccc(Cl)cc2)no1	–	inactive	–
CN(C)Cc1nc(-c2ccc([N+](=O)[O-])cc2)no1	inactive	inactive	–
OCCCc1nc(-c2ccc(Cl)cc2)no1	–	–	IC50 [3]: 41.2 µM
Clc1ccccc1-c1noc(CCCBr)n1	–	–	Activity (U-937 [4]): Active
FC(F)(F)c1ccc(-c2noc(CCCBr)n2)cc1	–	inactive	IC50 [3]: 3.9 µM
BrCCCCc1nc(-c2ccc(Br)cc2)no1	–	inactive	IC50 [3]: 2.6 µM
